Data from ChEMBL document CHEMBL1255395, “Laninamivir prodrug CS-8958, a long-acting neuraminidase inhibitor, shows superior anti-influenza virus activity after a single administration” (Antimicrob Agents Chemother, 2010).
Calls of active or inactive are those of the source. The calls are words filed in the database; no cut-off is given here.

Key:
Influenza A virus [1] = test: Antimicrobial activity against Influenza A virus (A/Puerto Rico/8/34(H1N1)) infected in BALB/c mouse assessed as increase in mouse survival at 3.3 mg/kg, itn administered for 7 days before infection; type: functional, organism-based; parameters: dose 3.3 mg/kg; details: A/Puerto Rico/8/1934(H1N1)
Influenza A virus [2] = test: Antimicrobial activity against Influenza A virus (A/Puerto Rico/8/34(H1N1)) infected in BALB/c mouse assessed as increase in mouse survival at 7 mg/kg, itn administered for 7 days before infection; type: functional, organism-based; parameters: dose 7 mg/kg; details: A/Puerto Rico/8/1934(H1N1)
Influenza A virus [3] = test: Antimicrobial activity against Influenza A virus (A/Puerto Rico/8/34(H1N1)) infected in BALB/c mouse assessed as increase in mouse survival at 14 mg/kg, itn administered for 7 days before infection; type: functional, organism-based; parameters: dose 14 mg/kg; details: A/Puerto Rico/8/1934(H1N1)
Influenza A virus [4] = test: Antimicrobial activity against Influenza A virus (A/Puerto Rico/8/34(H1N1)) infected in BALB/c mouse assessed as increase in mouse survival at 1.6 mg/kg, itn administered for 7 days before infection; type: functional, organism-based; parameters: dose 1.6 mg/kg; details: A/Puerto Rico/8/1934(H1N1)
Influenza A virus [5] = test: Antimicrobial activity against Influenza A virus (A/Puerto Rico/8/34(H1N1)) infected in BALB/c mouse assessed as increase in mouse survival at 4.7 mg/kg, itn administered for 7 days before infection; type: functional, organism-based; parameters: dose 4.7 mg/kg; details: A/Puerto Rico/8/1934(H1N1)
Influenza A virus [6] = test: Antimicrobial activity against Influenza A virus (A/Puerto Rico/8/34(H1N1)) infected in BALB/c mouse assessed as reduction in viral titer in lung at 14 mg/kg, itn administered for 7 days before infection; type: functional, organism-based; parameters: dose 14 mg/kg; details: A/Puerto Rico/8/1934(H1N1)
Outline: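 Female BALB/c mice (5–6 wk) given one intranasal dose in saline (50 μl) 7 days before intranasal infection with A/PR/8/34, 500 PFU. Lungs (three mice per time point) excised on days 1, 2, 3 and 4 and homogenized in PBS-BSA/PS. Titer determined by MDCK plaque assay, read as log10 PFU/lungs, mean ± SD (n = 3). AUC expressed as percent of saline control.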

Influenza B virus [7] = test: Antimicrobial activity against Influenza B virus (B/Hong Kong/05/1972) infected in BALB/c mouse assessed as increase in mouse survival at 1.1 mg/kg, itn administered for 7 days before infection; type: functional, organism-based; parameters: dose 1.1 mg/kg
Influenza B virus [8] = test: Antimicrobial activity against Influenza B virus (B/Hong Kong/05/1972) infected in BALB/c mouse assessed as increase in mouse survival at 3.3 mg/kg, itn administered for 7 days before infection; type: functional, organism-based; parameters: dose 3.3 mg/kg
Influenza B virus [9] = test: Antimicrobial activity against Influenza B virus (B/Hong Kong/05/1972) infected in BALB/c mouse assessed as increase in mouse survival at 9.6 mg/kg, itn administered for 7 days before infection; type: functional, organism-based; parameters: dose 9.6 mg/kg
Influenza B virus [10] = test: Antimicrobial activity against Influenza B virus (B/Malaysia/2506/2004) infected itn dosed Mustela putorius furo assessed as nasal viral titer treated after 4 hrs post infection measured after 1 day; type: functional, organism-based
Outline: (§1)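 Ferrets (600–800 g), seronegative by hemagglutination inhibition, anaesthetized with ketamine/xylazine and infected with B/Malaysia/2506/2004, 1,000 PFU/100 μl. From 4 hpi they received either a single intranasal dose (saline, 0.05 or 0.5 μmol/kg) or 25 mg/kg oral twice daily. Nasal wash titers measured by MDCK plaque assay on days 1, 2 and 3, log10 PFU/ml (n = 5). Undetectable samples entered at the lower limit of detection.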

Influenza B virus [11] = test: Antimicrobial activity against Influenza B virus (B/Malaysia/2506/2004) infected itn dosed Mustela putorius furo assessed as nasal viral titer treated after 4 hrs post infection measured after 2 days; type: functional, organism-based; outline: as §1
Influenza B virus [12] = test: Antimicrobial activity against Influenza B virus (B/Malaysia/2506/2004) infected itn dosed Mustela putorius furo assessed as nasal viral titer treated after 4 hrs post infection measured after 3 days; type: functional, organism-based; outline: as §1
Influenza A virus [13] = test: Antimicrobial activity against Influenza A virus (A/Puerto Rico/8/34(H1N1)) infected in BALB/c mouse assessed as reduction in viral titer in lung at 0.17 mg/kg, itn administered 11 hrs post infection measured after 35 hrs post infection; type: functional, organism-based; parameters: dose 0.17 mg/kg; details: A/Puerto Rico/8/1934(H1N1)
Outline: (§2)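 BALB/c mice infected intranasally with A/PR/8/34 at 30 PFU. Intranasal dosing at 0.5 μmol/kg began at 11 hpi, either repeated twice daily or given once followed by twice-daily saline. Lungs (n = 3) were taken at 35, 59 and 83 hpi and homogenized. Titers were measured by MDCK plaque assay as log10 PFU/lungs. Two-way ANOVA and Dunnett test were applied.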

Influenza A virus [14] = test: Antimicrobial activity against Influenza A virus (A/Puerto Rico/8/34(H1N1)) infected in BALB/c mouse assessed as reduction in viral titer in lung at 0.17 mg/kg, itn administered 11 hrs post infection measured after 59 hrs post infection; type: functional, organism-based; parameters: dose 0.17 mg/kg; details: A/Puerto Rico/8/1934(H1N1); outline: as §2
Influenza A virus [15] = test: Antimicrobial activity against Influenza A virus (A/Puerto Rico/8/34(H1N1)) infected in BALB/c mouse assessed as reduction in viral titer in lung at 0.17 mg/kg, itn administered 11 hrs post infection measured after 83 hrs post infection; type: functional, organism-based; parameters: dose 0.17 mg/kg; details: A/Puerto Rico/8/1934(H1N1); outline: as §2
Influenza B virus [16] = test: Antimicrobial activity against Influenza B virus (B/Hong Kong/05/1972) infected in BALB/c mouse assessed as increase in mouse survival at 1.1 mg/kg, itn administered for 7 days before infection measured at day 20; type: functional
Influenza A virus [17] = test: Antimicrobial activity against Influenza A virus (A/Puerto Rico/8/34(H1N1)) infected in BALB/c mouse assessed as increase in mouse survival at 1.7 mg/kg, itn administered for 7 days before infection; type: functional, organism-based; parameters: dose 1.7 mg/kg; details: A/Puerto Rico/8/1934(H1N1)
Outline: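 Single intranasal dose in saline (50 μl) given to anesthetized female BALB/c mice 7 days before intranasal infection with A/PR/8/34 at 500 PFU, n = 12. Survival was checked daily to day 20. Groups were compared with saline controls by Kaplan-Meier and log-rank test, with Bonferroni adjustment where needed.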

CC(=O)N[C@H]1[C@H]([C@H](O)[C@H](O)CO)OC(C(=O)O)=C[C@@H]1NC(=N)N [ZANAMIVIR]
Activity (Influenza A virus [1]): Active | Activity (Influenza A virus [2]): Active | Activity (Influenza A virus [3]): Active | Activity (Influenza A virus [4]): Active | Activity (Influenza A virus [5]): Active | Activity (Influenza A virus [6]): Active | Activity (Influenza B virus [7]): Active | Activity (Influenza B virus [8]): Active | Activity (Influenza B virus [9]): Active | Activity (Influenza B virus [10]): Dose-dependent effect | Activity (Influenza B virus [11]): Dose-dependent effect | Activity (Influenza B virus [12]): Dose-dependent effect | Activity (Influenza A virus [13]): Active | Activity (Influenza A virus [14]): Active | Activity (Influenza A virus [15]): Active | Activity (Influenza B virus [16]): 36% | Activity (Influenza A virus [17]): Active
